Tests used:
Mus musculus [1] = species: Mus musculus; test: Anticonvulsant activity in MES induced Kunming mouse model of seizure assessed as EC50 in plasma; assay type: functional, organism-based
How it was run: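 After the MES test in KM mice (oral dosing in 0.5% CMC-Na, 1 h), animals were killed immediately and plasma and brain concentrations were measured by LC−MS/MS. EC50 from concentration−response curves of protection against plasma concentration, by nonlinear regression.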

Mus musculus [2] = species: Mus musculus; test: Anticonvulsant activity in C57BL/6 mouse 6 Hz seizure model at 44 mA measured after 1 hr; assay type: functional
[3] = molecular target: Potassium voltage-gated channel subfamily KQT member 2 (Rattus norvegicus, UniProt O88943); test: Agonist activity at rat KCNQ2 channel expressed in CHO cells by patch clamp method; assay type: cell-based
Chain of Potassium voltage-gated channel subfamily KQT member 2 (O88943 whole entry, the tested form may be a part): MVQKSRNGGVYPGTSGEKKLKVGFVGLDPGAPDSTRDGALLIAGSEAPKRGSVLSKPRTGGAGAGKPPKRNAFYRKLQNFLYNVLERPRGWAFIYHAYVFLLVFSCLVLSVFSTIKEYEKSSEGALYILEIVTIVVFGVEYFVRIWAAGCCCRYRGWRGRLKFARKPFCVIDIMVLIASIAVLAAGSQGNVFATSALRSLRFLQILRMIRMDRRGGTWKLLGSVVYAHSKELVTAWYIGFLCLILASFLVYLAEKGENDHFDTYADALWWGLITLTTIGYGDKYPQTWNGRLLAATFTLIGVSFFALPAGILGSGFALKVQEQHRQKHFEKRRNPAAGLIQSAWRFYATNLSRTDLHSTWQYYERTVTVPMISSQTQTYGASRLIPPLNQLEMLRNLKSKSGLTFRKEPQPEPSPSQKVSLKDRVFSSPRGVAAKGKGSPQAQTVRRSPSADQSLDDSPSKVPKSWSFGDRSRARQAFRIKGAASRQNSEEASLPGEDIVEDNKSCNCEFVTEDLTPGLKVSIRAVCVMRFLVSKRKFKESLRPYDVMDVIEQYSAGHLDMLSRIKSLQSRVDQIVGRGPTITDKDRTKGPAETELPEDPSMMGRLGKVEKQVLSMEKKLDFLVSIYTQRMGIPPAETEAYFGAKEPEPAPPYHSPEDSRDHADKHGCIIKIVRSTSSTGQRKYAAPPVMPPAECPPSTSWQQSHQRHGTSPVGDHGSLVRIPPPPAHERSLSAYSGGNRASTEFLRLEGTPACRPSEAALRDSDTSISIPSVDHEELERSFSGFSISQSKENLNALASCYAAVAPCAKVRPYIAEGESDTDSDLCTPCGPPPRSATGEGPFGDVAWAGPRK
How it was run: (§1)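 Whole-cell patch clamp at room temperature on CHO cells (DMEM/F12, 10% FBS) transiently co-transfected with EGFP and hKCNQ1, rKCNQ2, rKCNQ3 A278T, hKCNQ4 or hKCNQ5; KCNQ2/3 at 1:1 cDNA ratio. Pipette solution 145 mM KCl, 5 mM MgATP, pH 7.3; bath 140 mM NaCl, 5 mM KCl, pH 7.4, under perfusion. V1/2 from Boltzmann fits; I/I0 is current amplitude with versus without compound; n = 4−6.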

Mus musculus [4] = test: Anticonvulsant activity in po dosed MES induced Kunming mouse model of seizure; assay type: functional
How it was run: (§2)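 MES test in male KM mice. Compounds freshly suspended in 0.5% CMC-Na and given by gavage at 20 mL/kg; 160 V stimulus through ear clips. Protection scored as absence of hindlimb tonic extension; time course at 0.25, 0.5, 1 and 2 h, otherwise tested at 1 h. ED50 from dose−response by nonlinear regression; Fisher's exact test versus vehicle.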

Mus musculus [5] = test: Anticonvulsant activity in MES induced Kunming mouse model of seizure at 100 mg/kg, po; assay type: functional; how it was run: as §2
[6] = molecular target: Potassium voltage-gated channel subfamily KQT member 2 (Rattus norvegicus) (UniProt O88943); test: Agonist activity at rat Kv7.2 channel expressed in CHO cells assessed as amplitude change of outward current at 10 uM by whole cell patch clamp based electrophysiological method; settings: filed as agonist
Chain of Potassium voltage-gated channel subfamily KQT member 2 (Rattus norvegicus) (O88943 whole entry, the tested form may be a part): as above
How it was run: (§3)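 Rat KCNQ2 cotransfected with EGFP plasmid by Lipofectamine 3000 into CHO cells (DMEM/F12, 10% FBS; split 24 h before transfection). Whole-cell recording at room temperature. Pipette: 145 mM KCl, 1 mM MgCl2, 5 mM EGTA, 10 mM HEPES, 5 mM MgATP, pH 7.3. Bath, constantly perfused: 140 mM NaCl, 5 mM KCl, 2 mM CaCl2, 1.5 mM MgCl2, 10 mM glucose, 10 mM HEPES, pH 7.4. Signals filtered at 1 kHz. Compound at 10 μM. I/I0 is outward current amplitude with over without compound. ΔV1/2 is the shift in V1/2 from Boltzmann fits of activation curves. Mean ± SEM.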

Mus musculus [7] = species: Mus musculus; test: Anticonvulsant activity in Kunming mouse assessed as reduction in Sc-PTZ induced seizure after 1 hr; assay type: functional
How it was run: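 sc-PTZ test in male KM mice. Compound suspended in 0.5% CMC-Na and given orally 1 h before PTZ (freshly dissolved in normal saline, 100 mg/kg). Protection against clonic seizures scored; ED50 by nonlinear regression.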

[8] = Neurotoxicity in Kunming mouse assessed as motor impairment rate at 60 mg/kg, po after 1 hr by rotarod test; assay type: toxicity, organism-based; settings: in vivo
How it was run: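 Male KM mice dosed intragastrically with compound freshly suspended in 0.5% CMC-Na. Rotarod performance scored 1 h after dosing as the fraction of animals showing motor impairment. Fisher's exact test versus vehicle; TD50 from nonlinear dose−response fit.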

[9] = molecular target: Potassium voltage-gated channel subfamily KQT member 2/member 3 (Rattus norvegicus, UniProt O88943+O88944); test: Agonist activity at rat KCNQ2/3 channel expressed in CHO cells by patch clamp method; assay type: cell-based; how it was run: as §1
Chain of Potassium voltage-gated channel subfamily KQT member 2/member 3 (O88943 whole entry): as the sequence (O88943 whole entry, the tested form may be a part) above
Chain of Potassium voltage-gated channel subfamily KQT member 2/member 3 (O88944 whole entry): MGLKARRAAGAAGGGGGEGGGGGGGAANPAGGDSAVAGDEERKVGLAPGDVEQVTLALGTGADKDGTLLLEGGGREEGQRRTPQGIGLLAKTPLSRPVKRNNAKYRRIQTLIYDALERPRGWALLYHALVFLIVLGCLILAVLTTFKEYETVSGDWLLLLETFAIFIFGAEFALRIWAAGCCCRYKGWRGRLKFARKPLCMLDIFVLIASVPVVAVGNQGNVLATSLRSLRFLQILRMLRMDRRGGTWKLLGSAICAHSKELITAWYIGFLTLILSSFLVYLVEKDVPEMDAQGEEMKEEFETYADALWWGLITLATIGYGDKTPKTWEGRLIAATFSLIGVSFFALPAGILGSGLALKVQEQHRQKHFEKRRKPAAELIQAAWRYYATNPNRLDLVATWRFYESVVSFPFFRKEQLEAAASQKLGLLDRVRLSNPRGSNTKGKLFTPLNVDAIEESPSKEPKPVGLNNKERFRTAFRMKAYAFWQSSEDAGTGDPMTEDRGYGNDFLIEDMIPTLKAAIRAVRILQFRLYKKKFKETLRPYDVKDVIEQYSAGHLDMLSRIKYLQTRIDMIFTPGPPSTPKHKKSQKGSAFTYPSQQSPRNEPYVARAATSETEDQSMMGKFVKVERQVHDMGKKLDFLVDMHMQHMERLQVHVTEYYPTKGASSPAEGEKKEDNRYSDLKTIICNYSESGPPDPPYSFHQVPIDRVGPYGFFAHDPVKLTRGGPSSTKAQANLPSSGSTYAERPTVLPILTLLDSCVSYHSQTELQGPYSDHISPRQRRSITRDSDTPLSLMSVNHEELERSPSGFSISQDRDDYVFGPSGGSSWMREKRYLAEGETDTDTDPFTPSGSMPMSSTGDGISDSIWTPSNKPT

Mus musculus [10] = species: Mus musculus; test: Anticonvulsant activity in C57BL/6 mouse 6 Hz seizure model at 32 mA measured after 1 hr; assay type: functional
Mus musculus [11] = species: Mus musculus; test: Anticonvulsant activity in Kunming mouse assessed as reduction in MES-induced seizure after 1 hr; assay type: functional; how it was run: as §2
[12] = molecular target: Potassium voltage-gated channel subfamily KQT member 2 (Rattus norvegicus) (UniProt O88943); test: Agonist activity at rat Kv7.2 channel expressed in CHO cells assessed as shift of half voltage of maximal activation at 10 uM by whole cell patch clamp based electrophysiological method; settings: filed as agonist; how it was run: as §3
Cytochrome P450 1A2 = Cytochrome P450 1A2 (Homo sapiens, UniProt P05177); test: Time dependent inhibition of human liver microsome CYP1A2 preincubated for 0.5 hrs in presence of NADPH followed by substrate addition by LC-MS/MS method; assay type: ADME, microsomes
Chain of Cytochrome P450 1A2 (P05177 whole entry): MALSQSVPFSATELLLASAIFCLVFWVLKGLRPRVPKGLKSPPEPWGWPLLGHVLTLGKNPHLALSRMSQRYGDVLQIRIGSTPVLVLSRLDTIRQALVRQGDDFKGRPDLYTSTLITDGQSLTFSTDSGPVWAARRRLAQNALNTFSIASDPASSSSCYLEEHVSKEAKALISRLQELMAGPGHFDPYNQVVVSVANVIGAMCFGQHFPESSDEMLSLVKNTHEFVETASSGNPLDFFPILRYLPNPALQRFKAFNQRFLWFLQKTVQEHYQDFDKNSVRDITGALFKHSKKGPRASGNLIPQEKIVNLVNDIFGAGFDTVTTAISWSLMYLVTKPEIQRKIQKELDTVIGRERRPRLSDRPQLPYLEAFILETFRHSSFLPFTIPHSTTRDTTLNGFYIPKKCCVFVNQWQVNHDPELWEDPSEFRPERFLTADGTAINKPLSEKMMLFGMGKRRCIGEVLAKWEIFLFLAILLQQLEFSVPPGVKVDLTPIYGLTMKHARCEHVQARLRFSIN
How it was run: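 Human liver microsomes preincubated 0.5 h with 0.10–50 μM test compound, with or without NADPH, then CYP-specific probe substrate added and incubation continued. Metabolite measured by LC-MS/MS; % activity remaining relative to no-compound control; IC50 fitted by Probit model. For CYP3A4, midazolam 1′-hydroxylation and testosterone 6β-hydroxylation were read separately.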

[13] = Tmax in Sprague-Dawley rat at 2 mg/kg, po measured upto 24 hrs by LC-MS/MS method; assay type: ADME, organism-based; settings: in vivo
How it was run: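 Male SD rats (180–220 g) dosed orally at 2, 6 and 20 mg/kg, handled like the mice: fasting, 5% DMSO/5% Tween 80/saline vehicle, acetonitrile extraction, LC-MS/MS of plasma. In a separate set at 6 mg/kg p.o., blood and brain were sampled together.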

CYP2C19 = CYP2C19 (Homo sapiens, UniProt P33261); test: Ratio of IC50 for human liver microsome CYP2C19 in absence of NADPH to IC50 for human liver microsome CYP2C19 in presence of NADPH; settings: liver microsomes, read-out: Ratio IC50
Chain of CYP2C19 (P33261 whole entry): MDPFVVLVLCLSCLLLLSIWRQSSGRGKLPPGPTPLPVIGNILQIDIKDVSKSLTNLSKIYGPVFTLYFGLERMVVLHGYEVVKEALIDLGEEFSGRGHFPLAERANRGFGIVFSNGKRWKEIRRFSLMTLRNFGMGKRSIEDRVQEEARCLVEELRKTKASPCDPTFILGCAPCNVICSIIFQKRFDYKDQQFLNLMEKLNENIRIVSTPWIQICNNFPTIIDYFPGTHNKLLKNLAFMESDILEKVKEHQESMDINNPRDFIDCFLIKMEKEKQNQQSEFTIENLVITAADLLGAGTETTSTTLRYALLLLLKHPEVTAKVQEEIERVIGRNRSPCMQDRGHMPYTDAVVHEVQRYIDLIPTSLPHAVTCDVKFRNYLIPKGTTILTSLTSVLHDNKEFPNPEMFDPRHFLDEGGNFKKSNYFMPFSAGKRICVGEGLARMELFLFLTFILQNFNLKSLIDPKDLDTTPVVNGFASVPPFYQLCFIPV

[14] = Metabolic stability in monkey liver microsomes assessed as half life; assay type: ADME, Macaca mulatta, Microsome; settings: rhesus monkey
CYP1A2 = CYP1A2 (Homo sapiens, UniProt P05177); test: Ratio of IC50 for human liver microsome CYP1A2 in absence of NADPH to IC50 for human liver microsome CYP1A2 in presence of NADPH; settings: liver microsomes, read-out: Ratio IC50
Chain of CYP1A2 (P05177 whole entry): as the sequence (P05177 whole entry) above

Question: Which results are given for `CCOC(=O)Nc1ccc(NCc2ccc(F)cc2)cc1N` [EZOGABINE]?
Answer: EC50 (Mus musculus [1]): 20000 nM; ED50 (Mus musculus [2]): 102 mg/kg; EC50 [3]: 2040 nM; ED50 (Mus musculus [4]): 38.6 mg/kg; Activity (Mus musculus [5]): 87.5%; Activity [6]: 1.79; ED50 (Mus musculus [7]): > 56 mg/kg; Activity [8]: Non-Toxic; EC50 [9]: 4150 nM; ED50 (Mus musculus [10]): 65.9 mg/kg; ED50 (Mus musculus [11]): 38.6 mg/kg; Activity [12]: -33.2 mV

Question: Which IC50 (Cytochrome P450 1A2) does the source give for `C#CCN(Cc1ccc(F)cc1)c1cc(C)c(NC(=O)OC)c(C)c1` here?
Answer: Its IC50 is 2530 nM.

Question: What about the Tmax [13] of the same compound?
Answer: Its Tmax is 30 min.

Question: What about the EC50 (Mus musculus [1]) of the same compound?
Answer: Its EC50 is 50 nM.

Question: And the ED50 (Mus musculus [2])?
Answer: The ED50 was 29.9 mg/kg.

Question: What about the EC50 [3] of the same compound?
Answer: The EC50 was 37 nM.

Question: And the ED50 (Mus musculus [4])?
Answer: Its ED50 is 1.9 mg/kg.

Question: And the Activity [6]?
Answer: The Activity was 4.75.

Question: What about the IC50 shift (CYP2C19) of the same compound?
Answer: The IC50 shift was less than 1.5.

Question: And the ED50 (Mus musculus [7])?
Answer: The ED50 was 9.8 mg/kg.

Question: And the Activity [8]?
Answer: Its Activity is “Non-Toxic”.

Question: And the EC50 [9]?
Answer: The EC50 was 33.1 nM.

Question: And the half-life [14]?
Answer: The half-life was 18.1 min.

Question: And the IC50 shift (CYP1A2)?
Answer: Its IC50 shift is greater than 1.5.

Question: And the ED50 (Mus musculus [10])?
Answer: The ED50 was 16.8 mg/kg.

Question: What about the ED50 (Mus musculus [11]) of the same compound?
Answer: The ED50 was 1.9 mg/kg.

Question: And the Activity [12]?
Answer: Its Activity is -38.5 mV.

Reference: ChEMBL document CHEMBL5149984, “Discovery of HN37 as a Potent and Chemically Stable Antiepileptic Drug Candidate” (J Med Chem, 2021)
